Screens deposited in PubChem by The Scripps Research Institute Molecular Screening Center.
This is a sample that favours compounds with a hit; in the whole collection about 3.3% have one here.
SIAE primary = blocks human sialic acid acetylesterase; inhibition, % at 9.66 µM; hit rate 0.69% among 370,000; SIAE FP-Rh probe binding, fluorescence polarization; Q9HAT2;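 active = inhibition above a cutoff: mean of compounds within the control limits plus 3 SD of those, cut at about 17% in these data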
Target sequence (Q9HAT2 whole entry, looked up): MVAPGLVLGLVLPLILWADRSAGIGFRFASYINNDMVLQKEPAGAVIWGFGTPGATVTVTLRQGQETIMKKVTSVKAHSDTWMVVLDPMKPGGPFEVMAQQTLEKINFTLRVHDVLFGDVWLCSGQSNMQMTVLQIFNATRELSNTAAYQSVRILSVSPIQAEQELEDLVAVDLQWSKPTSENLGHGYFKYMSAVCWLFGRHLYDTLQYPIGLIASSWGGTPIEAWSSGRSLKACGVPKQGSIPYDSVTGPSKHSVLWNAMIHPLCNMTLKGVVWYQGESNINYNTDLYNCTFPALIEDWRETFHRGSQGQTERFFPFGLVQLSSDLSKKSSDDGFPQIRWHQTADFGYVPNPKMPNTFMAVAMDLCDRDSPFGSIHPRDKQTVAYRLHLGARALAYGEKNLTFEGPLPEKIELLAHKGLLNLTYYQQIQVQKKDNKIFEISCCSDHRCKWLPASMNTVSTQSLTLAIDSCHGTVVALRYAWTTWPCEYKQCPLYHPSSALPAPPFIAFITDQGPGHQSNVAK
ABHD4 inh = inhibits mouse alpha/beta hydrolase domain 4. purified mABHD4, FP-Rh probe fluorescence polarization. Q8VD66. hit rate 0.54% among 370,000. inhibition, % at 8.92 µM. AID 720543;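 active = inhibition exceeding the mean over every tested compound plus 3 SD, cut at about 30% in these data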
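Assay system: mouse ABHD4 enzyme, wild type / Also added: fluorescent activity-based probe FP-Rh / Doses: single nominal dose of 8.92 µM, 0.89% DMSO final / Timing: 45 min compound pre-incubation plus 60 min probe step, 25 °C / Signal: FP readout, ex 525 nm / em 598 nm / Control set: S159A mutant/DMSO as 100%, compound-well median as 0%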
PRMT1 inh = inhibitors of human PRMT1 | Q99873 | recombinant PRMT1, activity-based probe fluorescence polarization | inhibition, % at 2.79 µM | hit rate 1.3% among 370,000 | AID 652257;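 active = inhibition above about 21% made by adding two undisclosed values, limit read from the data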
HTRA1 inh = HTRA1 (human) protease inhibition; Q92743; AID 504803; hit rate 0.5% among 340,000; recombinant HTRA1, FP-rhodamine activity-based probe, fluorescence polarization; inhibition, % at 5.96 µM; in the data active = inhibition above about 36%
rCAG RNA binder = r(CAG) repeat RNA binding | TO-PRO-1 dye displacement fluorescence | inhibition, % at 3 µM | hit rate 1.3% among 370,000 | AID 651821;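 active = inhibition above the plate cutoff, the mean of all test compounds on that plate plus 3 SD, cut at about 35% in these data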;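 note: higher means more dye released from RNA so lower well fluorescence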
Each line names hits and unclear results; the compound was inactive in the other large screens.

CCOC(=O)C1=C(CSc2nc3c(cc2C#N)CN(C)CC3)OC(N)=C(C#N)C1c1ccccc1 (stereo unspecified)	none
CCCNC(=O)c1nnsc1S(=O)(=O)c1ccc(Cl)cc1	PRMT1 inh 78
O=c1oc2ccccc2c(Nc2ccccc2O)c1[N+](=O)[O-]	none
COC(=O)c1ccc(Cn2ccc3ccc(-c4ccc5ccn(C(=O)C6CCCCC6)c5c4)cc32)cc1	none (no result: HTRA1 inh)
Cc1cc2nc(-c3cccc(Cl)c3)c(Cc3cccc(Cl)c3)n2c(C)c1Br	rCAG RNA binder 35 (no result: HTRA1 inh)
CCOC(=O)c1sc2ccc(S(=O)(=O)N3CC(C)CC(C)C3)cc2c1N (stereo unspecified)	PRMT1 inh 21.3
CC(C)c1ccc(CC(=O)N2CCC2(C)C(=O)NS(=O)(=O)c2ccc(F)cc2F)cc1 (stereo unspecified)	none (no result: HTRA1 inh)
Cc1c(OCC(F)(F)F)ccnc1CS(=O)c1nc2ccccc2[nH]1 (stereo unspecified)	PRMT1 inh 28
CCN=C1NC(c2ccc(F)cc2)C(C(=O)OC)=C(C)N1Cc1ccccc1C(F)(F)F (stereo unspecified)	none (no result: HTRA1 inh)
COc1ccc2c(c1)CCCN2C(=O)C1CCCN(S(=O)(=O)c2cccc3ccccc23)C1 (stereo unspecified)	none (no result: HTRA1 inh)
N#CC1(C#N)COC23CCCCC2C1(C#N)C(=N)O3 (stereo unspecified)	PRMT1 inh 22
CCc1cc(SC#N)ccc1N	PRMT1 inh 24
CCOC(=O)N1CCN(C(=O)c2oc3ccc(S(=O)(=O)N4CCCCC4)cc3c2C)CC1	none
O=C1c2cccc3cccc(c23)C(=O)C1(O)O	PRMT1 inh 54
O=C(O)CC1SC(N/N=C/c2ccc(Br)cc2)NC1=O (stereo unspecified)	none
COc1ccc(CN2CC(=O)N3[C@H]4c5cc(C)ccc5OC[C@@H]4[C@H](c4ccccc4)[C@]3(C)C2=O)cc1	PRMT1 inh 22.1
COc1ccccc1N(CC(=O)NCc1ccco1)S(=O)(=O)c1ccc(C)cc1	PRMT1 inh 21
Cc1ccc(C2Nc3ccc4ccccc4c3C3=C2C(=O)CC(C)(C)C3)o1 (stereo unspecified)	none (no result: SIAE primary, ABHD4 inh, PRMT1 inh, rCAG RNA binder)
CC(C)(C)c1cc(C(c2cccnc2)N2CCN(CCO)CC2)cc(C(C)(C)C)c1O (stereo unspecified)	PRMT1 inh 22.4
CCOC(=O)C1=C(COC(=O)/C=C/c2ccc(C)o2)NC(=O)NC1C (stereo unspecified)	PRMT1 inh 23
CC(=O)CC[C@@H]1CC[C@]2(CCCN(C(=O)C3CCCC3)C2)O1	none (no result: HTRA1 inh)
COc1ccc(NC(=O)NNC(=O)CCc2ccc(O)c(O)c2)cc1OC	PRMT1 inh 23
CC1(C)Cc2c(c(-c3ccco3)nc3sc4c(NCC5CCCO5)ncnc4c23)CO1 (stereo unspecified)	PRMT1 inh 23
CN(C)S(=O)(=O)c1cccc(-c2nnc(SCCNCCO)n2-c2ccc(F)cc2)c1	ABHD4 inh 30.6
COc1ccc(NC(=O)c2cc([N+](=O)[O-])ccc2NC(=O)CNCc2ccccn2)c(OC)c1	PRMT1 inh 25
CC(C)c1ccc(N2C(=O)CC(Sc3nc4ccccc4o3)C2=O)cc1 (stereo unspecified)	PRMT1 inh 23
COC(CNC(=O)c1ccc(CS(=O)(=O)c2c(Cl)cccc2Cl)o1)OC	none
O=c1cc(-c2ccc(O)c(O)c2)oc2cc(O[C@@H]3O[C@H](CO)[C@@H](O)[C@H](O)[C@H]3O)cc(O)c12	HTRA1 inh 60 (no result: SIAE primary, ABHD4 inh, PRMT1 inh, rCAG RNA binder)
O=C(OCC(=O)N1CCc2ccccc2C1)c1cccnc1Cl	none
COc1ccc(N2CC(C(=O)NCc3ccccc3)CC2=O)cc1 (stereo unspecified)	none
COc1ccccc1C1NC=C([N+](=O)[O-])C=C1[N+](=O)[O-] (stereo unspecified)	PRMT1 inh 24.3
C/C(=N\Nc1ccc(S(=O)(=O)Nc2ccc(Cl)cc2)cc1[N+](=O)[O-])c1ccc(N2CCOCC2)cc1	SIAE primary 24
O=C1c2ccccc2C(O)N1Cc1cccs1 (stereo unspecified)	none
CCCCN1CCS(=O)(=O)N(Cc2cn(Cc3cccc(Cl)c3)nn2)C(C(=O)OC)C1 (stereo unspecified)	none (no result: HTRA1 inh)
CC(C)Cc1ccc(CN2C(C)C(=O)N(Cc3cn(Cc4ccco4)nn3)CCS2(=O)=O)cc1 (stereo unspecified)	rCAG RNA binder 51 (no result: HTRA1 inh)
CS(=O)c1ccccc1O (stereo unspecified)	none
CCOC(=O)[C@@]12CCCC3=C1N(CCC3)C(=O)[C@H]2CC(=O)NCCCCc1ccccc1	none (no result: HTRA1 inh)
